# OX1R antag-1 = antagonists of human orexin 1 receptor; CHO/OX1R cells, Fluo-8 calcium fluorescence, orexin A; O43613; inhibition, % at 5 µM; 330,000 tested, 0.43% active;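 active means inhibition above its plate's threshold, mean inhibition of all tested compounds on the plate plus 3 SD, cut at about 37% in these data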
# Target sequence (O43613 whole entry, looked up): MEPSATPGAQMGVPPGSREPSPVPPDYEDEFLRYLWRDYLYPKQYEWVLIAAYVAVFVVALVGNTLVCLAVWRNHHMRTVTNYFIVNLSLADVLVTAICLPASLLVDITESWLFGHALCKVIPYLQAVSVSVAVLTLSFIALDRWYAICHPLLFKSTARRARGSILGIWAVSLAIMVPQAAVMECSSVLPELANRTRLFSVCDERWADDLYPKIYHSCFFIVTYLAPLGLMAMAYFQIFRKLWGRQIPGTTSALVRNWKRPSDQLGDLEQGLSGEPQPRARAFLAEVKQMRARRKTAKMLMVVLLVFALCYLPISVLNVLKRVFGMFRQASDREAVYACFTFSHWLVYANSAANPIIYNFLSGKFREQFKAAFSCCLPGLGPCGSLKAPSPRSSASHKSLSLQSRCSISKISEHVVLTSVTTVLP
# TAAR1 antag = antagonists of human TAAR1 | 360,000 tested, 1.5% active | inhibition, % at 3 µM | CHO RD-HGA16 TAAR1, Fluo-8 calcium fluorescence, antagonist;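 active means inhibition above a per-plate cutoff, the mean inhibition of test compounds on that plate plus 3 SD, cut at about 49% in these data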
#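 Assay system: CHO-derived RD-HGA16 cells stably expressing human TAAR1 plus Gα16. Timing: 140 s kinetic read after compound, 140 s after agonist. Technique: kinetic Fluo-8 calcium fluorescence measurement. Measure: % inhibition of agonist calcium response.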
# TAAR1 ag = human TAAR1 agonism; activation, % at 3 µM; CHO RD-HGA16 TAAR1, Fluo-8 calcium fluorescence; vehicle wells 0%, saturating PEA agonist 100%; 360,000 tested, 0.99% active; Q96RJ0;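 active means activation above the mean activation of all test compounds in the run plus 3 SD, cut at about 38% in these data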
#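 Assay system: CHO-derived RD-HGA16 cells with stable Gα16 and human TAAR1; timing: 17-24 h seeding, 75 min 37 °C dye, 30 min RT; read-out: % activation from peak over basal fluorescence ratio, DMSO-to-PEA scaled; measured by: kinetic Fluo-8 calcium fluorescence; benchmarks: low control DMSO, high control PEA (EC100); doses: 3 µM single concentration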
# GalR3 antagonist = antagonists of human GalR3. 360,000 tested, 0.44% active. HEK293 GalR3-CNG cAMP membrane potential fluorescence; galR3 body fused to GalR1 C-terminus. AID 651719. inhibition, % at 3 µM. O60755;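 active means inhibition above the screen-wide average plus 3 SD, cut at about 13% in these data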;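 further: forskolin and galanin both at EC90 stimulate the cells; cAMP rise reported by CNG channel membrane potential dye signal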
# CHO parental Ca = counter-screen for OX1R antagonists: effect in parental CHO cells. inhibition, % at 5.6 µM. parental CHO-K1, ATP-induced calcium, Fluo-8 fluorescence. 330,000 tested, 0.63% active. AID 463079;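 active means inhibition above that plate's mean sample inhibition plus 3 SD, cut at about 26% in these data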
#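 Material – parental CHO cells · Reagent – ATP stimulus · Compound – single nominal dose of 5.6 µM per compound · Detection – Fluo-8 fluorescence · Read-out basis – percent inhibition of calcium signal · Controls – ATP-challenged DMSO wells low, unchallenged DMSO wells high · Repeats – no replicates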
# OX1R antag-2 = antagonists of human orexin 1 receptor (OX1R); O43613; OX1R-expressing cells, FRET antagonist read-out; inhibition, % at 6.6 µM; 330,000 tested, 1.8% active; in the data active means inhibition mostly above about 38%, no sharp cut-off; inactive means mostly below about 40%
# OX1R HTRF confirm = OX1R (human) antagonism, HTRF confirmed. shares compounds with OX1R antag-2. OX1R-expressing cells, HTRF antagonist assay. inhibition, % at 6.6 µM. 1,800 tested, 49% active; in the data active means inhibition above about 55%;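 further: CHO cells expressing OX1R stimulated with orexin A at about EC80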
# CHO-K1 HTRF cnt = counter-screen for OX1R antagonists: effect in parental CHO-K1 cells; shares compounds with OX1R antag-2; HTRF counterscreen; inhibition, % at 6.6 µM; 1,800 tested, 48% active; in the data active means inhibition above about 17%
# Numbers stand for hits; n = inactive; x = not tested or not shown. The list is not random: actives were taken first. Their share in the collection is about 4.3%.
SMILES,OX1R antag-1,TAAR1 antag,TAAR1 ag,GalR3 antagonist,CHO parental Ca,OX1R antag-2,OX1R HTRF confirm,CHO-K1 HTRF cnt
CCC(C)NC(=O)C(NS(=O)(=O)c1cccc2nsnc12)c1ccccc1 (stereo not drawn),n,n,n,n,n,n,x,x
COc1cc(C(O)c2nc(-c3ccncc3)cs2)ccc1F (stereo not drawn),x,n,n,n,x,x,x,x
O=[N+]([O-])c1nn(-c2ccc(Cl)cc2)n(O)c1=NCc1ccncc1,n,n,n,n,n,84,n,54
COc1ccc(C(C)=NOC(=O)c2c(-c3ccccc3Cl)noc2C)cc1CN1CCOCC1,x,n,n,n,x,x,x,x
CC(C)CC(=O)Nc1nnc(-c2ccco2)s1,n,n,n,n,n,n,x,x
O=C(CN1C(=O)S/C(=C/c2ccc(N3CCOCC3)cc2)C1=O)N1CCOCC1,n,n,n,n,n,85,n,47
Cn1cc([N+](=O)[O-])c(C(=O)NCC(=O)O)n1,n,n,n,n,n,n,x,x
O=C(c1cccs1)N1CCN(c2nc3ccccc3s2)CC1,n,n,n,n,n,87.0,n,n
O=C(O)CCC(=O)Nc1nc2nc(-c3ccccc3)cc(-c3ccccc3)n2n1,n,n,n,n,n,109.2,n,n
Nc1nnc(-c2cccc([N+](=O)[O-])c2)s1,n,n,n,n,n,111.2,n,40.2
CCCCCCSc1cc(-c2nc3cnccn3c2NCCCC)ccc1OC,n,x,x,x,n,n,x,x
CCn1c2ccccc2c2cc(NC(=O)c3ccco3)ccc21,n,n,n,n,n,77.2,n,n
COc1cccc(/C=N/NC(=O)C(=O)Nc2ccccc2OC(F)(F)C(F)F)c1O,n,n,n,n,n,96.5,93.3,n
COc1ccc(-n2nc3cc(C)c(N)c(Br)c3n2)cc1,n,n,n,n,n,92,n,n
Cn1cc([N+](=O)[O-])c(C(=O)N/N=C/c2ccc([N+](=O)[O-])cc2)n1,n,n,n,n,n,110,n,58
O=C(Nc1ccc(-c2nc3ccccc3[nH]2)cc1)c1ccc2c(c1)OCO2,n,n,n,n,n,n,x,x
COC(=O)c1c(C)oc2ccc(N(C(=O)c3ccncc3)S(=O)(=O)c3ccccc3)cc12,n,n,n,n,n,n,x,x
Cc1occc1C(=O)NNC(=O)CN1C(=O)NC(C)(c2ccccc2)C1=O (stereo not drawn),n,n,n,n,n,n,x,x
C=CCNC(=S)N/N=C(\C)c1cccnc1,n,n,n,n,n,104.3,n,n
O=C(CSc1ncnc2sc3c(c12)CCCC3)N1CCC(c2noc3ccc(F)cc23)CC1,n,n,n,n,n,n,x,x
C[C@@H]1ON(C)[C@H]2C[C@H]3c4[nH]c5c(-c6ccc(F)cc6)cccc5c4CCN3C(=O)[C@@H]12,x,n,n,n,x,x,x,x
COc1cccc(OC)c1C(=O)Nc1cccc(S(=O)(=O)Nc2ccccc2Cl)c1,n,n,n,n,n,n,x,x
O=C(Cn1cnc2c(nnn2Cc2ccccc2F)c1=O)N1CCN(c2ccccc2)CC1,n,n,n,n,n,n,x,x
CCOC(=O)C(c1nc2ccccc2[nH]1)n1c(-c2ccccn2)nc2ccccc21 (stereo not drawn),x,n,n,n,x,x,x,x
OCC(Cc1ccccc1)Nc1c2ccccc2nc2ccccc12 (stereo not drawn),n,n,n,n,n,88,72,17
Nc1c(N=Nc2ccccc2F)c(=O)[nH]n1-c1ccccc1,n,n,n,n,n,85.8,67.0,n
CC1(C)OC2OC3C(CNCCO)OC(c4ccccc4)OC3C2O1 (stereo not drawn),x,n,n,n,x,x,x,x
COc1cccc(NC(=O)Nc2ccc3c(c2)N(C)C(=O)CS3)c1,n,69,n,n,n,82,n,n
